Source: ChEMBL document CHEMBL4364345, “Synthesis and evaluation of 1,3,4-oxadiazole derivatives for development as broad-spectrum antibiotics” (Bioorg Med Chem, 2019)
≈ marks a conversion by molar mass, not a printed value. Calls of active or inactive are those of the source.

Tests used:
Clostridium perfringens [1] = assay: Antimicrobial activity against Clostridium perfringens clinical isolate by broth microdilution method; type: functional
Method in brief: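 MIC by broth microdilution following EUCAST guidelines; values or ranges from three independent experiments. MICs were determined only where the disk diffusion inhibition diameter was at least 9 mm.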

Escherichia coli [2] = assay: Antimicrobial activity against TolC deficient Escherichia coli BW25113 by agar disk diffusion method; type: functional
Escherichia coli [3] = assay: Antimicrobial activity against Escherichia coli ATCC 25922 at 50 ug/disk incubated for 20 +/- 4 hrs by agar disk diffusion method; type: functional; conditions: read-out: DIZ
Method in brief: (§1)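 Agar disk diffusion on Mueller-Hinton agar swab-seeded from a 0.5 McFarland inoculum (about 10^8 CFU/ml). Cellulose discs got 50 μg compound (10 μl of 5 g/L in DMSO); a 10 μL DMSO disc was the control. Incubated aerobically at 35 ± 2 °C for 20 ± 4 h, then growth-inhibition diameters measured.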

Bacillus subtilis = assay: Antimicrobial activity against Bacillus subtilis clinical isolate at 50 ug/disk incubated for 20 +/- 4 hrs by agar disk diffusion method; type: functional; conditions: read-out: DIZ; method in brief: as §1
Listeria monocytogenes [4] = assay: Antimicrobial activity against Listeria monocytogenes clinical isolate by broth microdilution method; type: functional
Method in brief: (§2)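 MICs were set by broth microdilution following EUCAST guidelines, from three independent experiments reported as values or ranges. MICs were measured only where disk-diffusion inhibition diameters were 9 mm or more.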

MCF7 = assay: Cytotoxicity against human MCF7 cells assessed as decrease in cell viability in MTT assay; type: cell-based
Method in brief: (§3)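 Cell viability was measured by MTT on a robotic screening platform. Residual viability was expressed as a percentage of the mean viable cells in DMSO-treated controls. Under 25-30% viability was considered cytotoxic, and IC50 values were derived.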

Escherichia coli [5] = assay: Antimicrobial activity against Escherichia coli BW25113 at 10 mM/disk incubated for 20 +/- 4 hrs by agar disk diffusion method; type: functional; conditions: read-out: DIZ
Staphylococcus aureus [6] = assay: Antimicrobial activity against Staphylococcus aureus ATCC 29213 by broth microdilution method; type: functional; method in brief: as §2
Enterococcus faecium [7] = assay: Synergistic antimicrobial activity against Enterococcus faecium AUS0004 assessed as DIZ at 50 ug/disk incubated for 20 +/- 4 hrs in presence of gentamicin by agar disk diffusion method (reference value: 17 millimeter); type: functional; conditions: read-out: DIZ
Staphylococcus aureus [8] = assay: Antimicrobial activity against Staphylococcus aureus ATCC 29213 at 50 ug/disk incubated for 20 +/- 4 hrs by agar disk diffusion method; type: functional; conditions: read-out: DIZ; method in brief: as §1
Enterobacter cloacae = assay: Antimicrobial activity against Enterobacter cloacae clinical isolate at 50 ug/disk incubated for 20 +/- 4 hrs by agar disk diffusion method; type: functional; conditions: read-out: DIZ; method in brief: as §1
[9] = system: Staphylococcus epidermidis; assay: Antimicrobial activity against Staphylococcus epidermidis clinical isolate at 50 ug/disk incubated for 20 +/- 4 hrs by agar disk diffusion method; type: functional; conditions: read-out: DIZ; method in brief: as §1
Enterococcus faecalis [10] = assay: Antimicrobial activity against Enterococcus faecalis ATCC 29212 by broth microdilution method; type: functional; method in brief: as §2
Enterococcus faecalis [11] = assay: Synergistic antimicrobial activity against Enterococcus faecalis ATCC 29212 assessed as DIZ at 50 ug/disk incubated for 20 +/- 4 hrs in presence of gentamicin by agar disk diffusion method (reference value: 13 millimeter); type: functional; conditions: read-out: DIZ
Bacteroides fragilis = assay: Antimicrobial activity against Bacteroides fragilis ATCC 25285 by broth microdilution method; type: functional; method in brief: as §2
[12] = system: Mycobacteroides abscessus; assay: Antimicrobial activity against Mycobacterium abscessus clinical isolate by broth microdilution method; type: functional; method in brief: as §2
Enterococcus faecium [13] = assay: Antimicrobial activity against Enterococcus faecium HM1070 at 50 ug/disk incubated for 20 +/- 4 hrs by agar disk diffusion method; type: functional; conditions: read-out: DIZ; method in brief: as §1
Enterococcus faecalis [14] = assay: Antimicrobial activity against Enterococcus faecalis ATCC 29212 at 50 ug/disk incubated for 20 +/- 4 hrs by agar disk diffusion method; type: functional; conditions: read-out: DIZ; method in brief: as §1
Listeria monocytogenes [15] = assay: Synergistic antimicrobial activity against Listeria monocytogenes clinical isolate assessed as DIZ at 50 ug/disk incubated for 20 +/- 4 hrs in presence of ofloxacin by agar disk diffusion method (reference value: 19 millimeter); type: functional; conditions: read-out: DIZ
HCT-116 = assay: Cytotoxicity against human HCT116 cells assessed as decrease in cell viability in MTT assay; type: cell-based; method in brief: as §3
[16] = system: Staphylococcus epidermidis; assay: Antimicrobial activity against Staphylococcus epidermidis clinical isolate by broth microdilution method; type: functional; method in brief: as §2
Enterococcus faecalis [17] = assay: Synergistic antimicrobial activity against Enterococcus faecalis ATCC 29212 assessed as DIZ at 50 ug/disk incubated for 20 +/- 4 hrs in presence of streptomycin by agar disk diffusion method (reference value: 18 millimeter); type: functional; conditions: read-out: DIZ
Escherichia coli [18] = assay: Antimicrobial activity against Escherichia coli clinical isolate at 50 ug/disk incubated for 20 +/- 4 hrs by agar disk diffusion method; type: functional; conditions: read-out: DIZ; method in brief: as §1
Streptococcus pyogenes = assay: Antimicrobial activity against Streptococcus pyogenes clinical isolate at 50 ug/disk incubated for 20 +/- 4 hrs by agar disk diffusion method; type: functional; conditions: read-out: DIZ
Method in brief: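 Plates of MH + 5% horse blood were swabbed with a 0.5 McFarland inoculum and received discs with 50 μg compound (from 5 g/L in DMSO) plus a 10 μL DMSO control disc. Incubation at 35 ± 2 °C aerobically with 5% CO2 for 20 ± 4 h, then zone diameters measured.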

Escherichia coli [19] = assay: Antimicrobial activity against clpP-TolC deficient Escherichia coli BW25113 by agar disk diffusion method; type: functional
Clostridium perfringens [20] = assay: Antimicrobial activity against Clostridium perfringens clinical isolate at 50 ug/disk incubated for 20 +/- 4 hrs by agar disk diffusion method; type: functional; conditions: read-out: DIZ
Method in brief: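 Agar disk diffusion on MH agar with 5% horse blood (MHF), surface-seeded by swab from a 0.5 McFarland inoculum (about 10^8 CFU/ml). Cellulose discs received 10 μl of a 5 g/L DMSO solution (50 μg). A DMSO-only disc served as control. Anaerobic incubation at 35 ± 2 °C for 20 ± 4 h; growth-inhibition diameter measured in mm.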

Kocuria rhizophila = assay: Antimicrobial activity against Kocuria rhizophila clinical isolate at 50 ug/disk incubated for 20 +/- 4 hrs by agar disk diffusion method; type: functional; conditions: read-out: DIZ; method in brief: as §1
Enterococcus faecium [21] = assay: Synergistic antimicrobial activity against Enterococcus faecium AUS0004 assessed as DIZ at 50 ug/disk incubated for 20 +/- 4 hrs in presence of imipenem by agar disk diffusion method (reference value: 6 millimeter); type: functional; conditions: read-out: DIZ
Acinetobacter baumannii = assay: Antimicrobial activity against Acinetobacter baumannii clinical isolate at 50 ug/disk incubated for 20 +/- 4 hrs by agar disk diffusion method; type: functional; conditions: read-out: DIZ; method in brief: as §1

Compound	MIC (Clostridium perfringens [1])	diameter of the inhibition zone (DIZ) (Escherichia coli [2])	zone of inhibition at 50 µg/disc (Escherichia coli [3])	zone of inhibition at 50 µg/disc (Bacillus subtilis)	MIC (Listeria monocytogenes [4])	IC50 (MCF7)	zone of inhibition at 10000 µM (Escherichia coli [5])	MIC (Staphylococcus aureus [6])	zone of inhibition at 50 µg/disc (Staphylococcus aureus [8])	zone of inhibition at 50 µg/disc (Enterobacter cloacae)	zone of inhibition at 50 µg/disc [9]	MIC (Enterococcus faecalis [10])	MIC (Bacteroides fragilis)	MIC [12]	zone of inhibition at 50 µg/disc (Enterococcus faecium [13])	zone of inhibition at 50 µg/disc (Enterococcus faecalis [14])	IC50 (HCT-116)	MIC [16]	zone of inhibition at 50 µg/disc (Escherichia coli [18])	zone of inhibition at 50 µg/disc (Streptococcus pyogenes)	further results
O=C(Nc1nnc(-c2ccc(C(F)(F)F)cc2)o1)c1ccc(Cl)nc1	4 µg/mL (≈ 10.8 µM)	23.6 mm	6 mm	24 mm	8 µg/mL (≈ 21.7 µM)	> 25 µM	6 mm	2 to 4 µg/mL (≈ 5.42 to 10.8 µM)	22 mm	6 mm	28 mm	2 to 4 µg/mL (≈ 5.42 to 10.8 µM)	2 µg/mL (≈ 5.42 µM)	16 to 32 µg/mL (≈ 43.4 to 86.8 µM)	24 mm	23 mm	> 25 µM	1 to 2 µg/mL (≈ 2.71 to 5.42 µM)	6 mm	10 mm	zone of inhibition at 50 µg/disc (Enterococcus faecium [7]): 25 mm; zone of inhibition at 50 µg/disc (Enterococcus faecalis [11]): 23 mm; zone of inhibition at 50 µg/disc (Listeria monocytogenes [15]): 30 mm; zone of inhibition at 50 µg/disc (Enterococcus faecalis [17]): 22 mm; diameter of the inhibition zone (DIZ) (Escherichia coli [19]): 27 mm; zone of inhibition at 50 µg/disc (Clostridium perfringens [20]): 13 mm; zone of inhibition at 50 µg/disc (Kocuria rhizophila): 28 mm; zone of inhibition at 50 µg/disc (Enterococcus faecium [21]): 24 mm; zone of inhibition at 50 µg/disc (Acinetobacter baumannii): 6 mm
O=C(Nc1ncc(-c2ccc(F)cc2)o1)c1ccc(Cl)cc1	inactive	11.33 mm	8 mm	15 mm	32 to 64 µg/mL (≈ 101 to 202 µM)	4 µM	6 mm	0.5 to 4 µg/mL (≈ 1.58 to 12.6 µM)	16 mm	6 mm	18 mm	2 to 16 µg/mL (≈ 6.31 to 50.5 µM)	inactive	inactive	13 mm	11 mm	2 µM	0.25 µg/mL (≈ 0.789 µM)	6 mm	6 mm	zone of inhibition at 50 µg/disc (Enterococcus faecium [7]): 18 mm; zone of inhibition at 50 µg/disc (Enterococcus faecalis [11]): 16 mm; zone of inhibition at 50 µg/disc (Listeria monocytogenes [15]): 15 mm; zone of inhibition at 50 µg/disc (Enterococcus faecalis [17]): 19 mm; diameter of the inhibition zone (DIZ) (Escherichia coli [19]): 13.3 mm; zone of inhibition at 50 µg/disc (Clostridium perfringens [20]): 6 mm; zone of inhibition at 50 µg/disc (Kocuria rhizophila): 18 mm; zone of inhibition at 50 µg/disc (Enterococcus faecium [21]): 13 mm; zone of inhibition at 50 µg/disc (Acinetobacter baumannii): 6 mm
O=C(Nc1nnc(-c2ccc(C(F)(F)F)cc2)o1)c1cccc(Cl)c1	2 to 4 µg/mL (≈ 5.44 to 10.9 µM)	21.3 mm	6 mm	24 mm	8 µg/mL (≈ 21.8 µM)	15 µM	6 mm	2 µg/mL (≈ 5.44 µM)	24 mm	6 mm	27 mm	0.125 to 1 µg/mL (≈ 0.34 to 2.72 µM)	1 to 2 µg/mL (≈ 2.72 to 5.44 µM)	32 to 64 µg/mL (≈ 87 to 174 µM)	23 mm	20 mm	10 µM	0.0625 to 0.25 µg/mL (≈ 0.17 to 0.68 µM)	6 mm	9 mm	zone of inhibition at 50 µg/disc (Enterococcus faecium [7]): 25 mm; zone of inhibition at 50 µg/disc (Enterococcus faecalis [11]): 23 mm; zone of inhibition at 50 µg/disc (Listeria monocytogenes [15]): 29 mm; zone of inhibition at 50 µg/disc (Enterococcus faecalis [17]): 24 mm; diameter of the inhibition zone (DIZ) (Escherichia coli [19]): 22.3 mm; zone of inhibition at 50 µg/disc (Clostridium perfringens [20]): 11 mm; zone of inhibition at 50 µg/disc (Kocuria rhizophila): 30 mm; zone of inhibition at 50 µg/disc (Enterococcus faecium [21]): 24 mm; zone of inhibition at 50 µg/disc (Acinetobacter baumannii): 6 mm
O=C(Nc1nnc(-c2ccc(F)cc2)o1)c1ccc(Cl)cc1	4 µg/mL (≈ 12.6 µM)	13 mm	6 mm	12 mm	4 µg/mL (≈ 12.6 µM)	22 µM	6 mm	0.5 to 4 µg/mL (≈ 1.57 to 12.6 µM)	12 mm	6 mm	15 mm	16 µg/mL (≈ 50.4 µM)	2 to 4 µg/mL (≈ 6.3 to 12.6 µM)	64 µg/mL (≈ 201 µM)	8 mm	6 mm	17 µM	0.5 to 4 µg/mL (≈ 1.57 to 12.6 µM)	6 mm	6 mm	diameter of the inhibition zone (DIZ) (Escherichia coli [19]): 14.3 mm; zone of inhibition at 50 µg/disc (Clostridium perfringens [20]): 6 mm; zone of inhibition at 50 µg/disc (Kocuria rhizophila): 11 mm; zone of inhibition at 50 µg/disc (Acinetobacter baumannii): 6 mm
